Assay [1] deals with Phleum pratense. Kind of assay: Phytotoxicity against Phleum pratense (timothy grass) assessed as necrotic lesion diameter at 2 mg/mL at 24 degC measured after 2 days by leaf disk-puncture assay. Format: functional. The essentials:
(§1)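 Plants were raised in a greenhouse from underground shoot pieces or seeds. 10 mm disks were cut with a cork borer from well-expanded leaves, laid on moist filter paper and punctured centrally with a needle. Compound was predissolved in EtOH and diluted with water (final 5% v/v EtOH), and a 10 μL droplet was applied. Disks were incubated at 24 °C under a 12 h photoperiod, and necrotic lesion diameter (mm) was measured after 2 days.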

Assay [2] has as its system Cirsium arvense. Description: Phytotoxicity against Cirsium arvense (Canada thistle) assessed as necrotic lesion diameter at 2 mg/mL at 24 degC measured after 2 days by leaf disk-puncture assay. Format: functional. An outline of the steps:
as §1

In assay [3] the test system is Sonchus arvensis. Kind of assay: Phytotoxicity against Sonchus arvensis (field sow-thistle) assessed as necrotic lesions at 2 mg/mL at 24 degC measured after 2 days by leaf disk-puncture assay. Format: functional. An outline of the steps: as §1
In assay [4] the test system is Aegopodium podagraria. Kind of assay: Phytotoxicity against Aegopodium podagraria (bishop's weed) assessed as necrotic lesion diameter at 2 mg/mL at 24 degC measured after 2 days by leaf disk-puncture assay. Format: functional. An outline of the steps:
as §1

Assay [5] has as its system Saccharomyces cerevisiae. Description: Antifungal activity against Saccharomyces cerevisiae at 100 ug/disk. Format: functional, organism-based. An outline of the steps:
(§2)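 Test organisms were S. cerevisiae (antifungal) and X. campestris, E. coli and B. subtilis (antibacterial). Compound applied to a disk at 100 μg per disk, following a previously described disk method.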

Assay [6] deals with Taraxacum officinale. Description: Phytotoxicity against Taraxacum officinale (dandelion) assessed as necrotic lesion diameter at 2 mg/mL at 24 degC measured after 2 days by leaf disk-puncture assay. Format: functional. The essentials:
as §1

The subject of assay [7] is Convolvulus arvensis. Description: Phytotoxicity against Convolvulus arvensis assessed as necrotic lesion diameter at 2 mg/mL at 24 degC measured after 2 days by leaf disk-puncture assay. Format: functional. The essentials: as §1
Assay [8] deals with Calendula officinalis. Description: Phytotoxicity against Calendula officinalis assessed as necrotic lesion diameter at 2 mg/mL at 24 degC measured after 2 days by leaf disk-puncture assay. Format: functional. An outline of the steps:
as §1

The test system of assay [9] is Bacillus subtilis. Kind of assay: Antibacterial activity against Bacillus subtilis at 100 ug/disk. Format: functional, organism-based. The essentials: as §2
The subject of assay [10] is Elymus repens. Description: Phytotoxicity against Elymus repens (couch grass) assessed as necrotic lesion diameter at 2 mg/mL at 24 degC measured after 2 days by leaf disk-puncture assay. Format: functional. The essentials:
as §1

Assay [11] relates to Xanthomonas campestris. Kind of assay: Antibacterial activity against Xanthomonas campestris at 100 ug/disk. Format: functional, organism-based. An outline of the steps:
as §2

Assay [12] has as its system Amaranthus retroflexus. Description: Phytotoxicity against Amaranthus rethroflexus assessed as necrotic lesion diameter at 2 mg/mL at 24 degC measured after 2 days by leaf disk-puncture assay. Format: functional. An outline of the steps:
as §1

The test system of assay [13] is Sonchus arvensis. Kind of assay: Phytotoxicity against Sonchus arvensis (field sow-thistle) assessed as necrotic lesion diameter at 4 mg/mL at 24 degC measured after 2 days by leaf disk-puncture assay. Format: functional. The essentials:
as §1

Assay [14] relates to Escherichia coli. Kind of assay: Antibacterial activity against Escherichia coli at 100 ug/disk. Format: functional, organism-based. The essentials: as §2
Assay [15] concerns Sonchus arvensis. Description: Phytotoxicity against Sonchus arvensis (field sow-thistle) assessed as necrotic lesions at 1 mg/mL at 24 degC measured after 2 days by leaf disk-puncture assay. Format: functional. An outline of the steps:
as §1

Data on two compounds can be found in ChEMBL document CHEMBL3044563, “Alternethanoxins A and B, polycyclic ethanones produced by Alternaria sonchi , potential mycoherbicides for Sonchus arvensis biocontrol” (2009).

Activity calls are given as the source filed them. The calls are words filed in the database; no cut-off is given here.

In the case of `COc1ccc2oc3c(C(C)=O)cc(O)c4c3c2c1[C@@H](O)O4` [ALTERNETHANOXIN B], the Activity in assay [1], in assay [2], in assay [4], in [6], in assay [7] and in assay [8] was 1 mm throughout. The Activity in assay [10] was found to be 1 mm; in assay [12], 1 mm; in [13], 2 mm. The outcome in assay [3] was Active. In addition, the outcome in assay [5], in assay [9], in assay [11] and in assay [14] was inactive.

As to `COc1cccc2c1[C@H](O)Oc1c(O)cc(C(C)=O)c(O)c1-2` [ALTERNETHANOXIN A], the Activity in assay [1], in [2], in assay [4], in [6], in assay [7] and in [8] was 1 mm each time. Also, the Activity came out at 1 mm in [10], 1 mm in [12] and 4 mm in assay [13]. Also, the result in assay [5], in assay [9], in assay [11] and in [14] was inactive. In addition, the result in [15] was Active.
